Measurements as given in ChEMBL document CHEMBL1828560, “Design, synthesis and biological study of pinacolyl boronate-substituted stilbenes as novel lipogenic inhibitors” (Bioorg Med Chem Lett, 2011).
The source made the active and inactive calls. The rule behind the calls is not given here.

Columns and labels:
HepG2 [1] = experiment: Inhibition of FAS gene expression in human HepG2 cells at 30 uM after 6 hrs by quantitative RT-PCR; type: functional, cell-based
Procedure, shortened: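 HepG2 cells grown at 37°C, 5% CO2 in DMEM with 10% FBS, penicillin-streptomycin and 20mM glutamine; compounds at 30μM for 6 hours. Total RNA extracted with Trizol; 2 μg reverse-transcribed to cDNA; FAS transcript quantified by real-time qPCR with cyclophilin B as invariant control. Three independent samples averaged; compared with DMSO.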

HepG2 [2] = experiment: Cytotoxicity against human HepG2 cells; type: cell-based
FaO [3] = experiment: Inhibition of lipogenesis in rat FaO cells assessed as decrease in synthesis rate of palmitate at 20 uM after 12 hrs by deuterium enrichment-GC/MS method in presence of 100 nM insulin; type: functional, cell-based
Procedure, shortened: (§1)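 Rat hepatoma FAO cells, maintained in DMEM with 10% FBS, treated at 20μM for 12 hours with 100 nM insulin. Cells cultured in DMEM containing 10% 2H2O for 18 hours; deuterium incorporation into palmitate or cholesterol measured by GC/MS to give synthesis rate. Averages of three independent samples vs DMSO.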

HepG2 [4] = experiment: Inhibition of HMGCR gene expression in human HepG2 cells after 6 hrs by measuring mRNA level of HMGCR using quantitative RT-PCR; type: functional, cell-based
Procedure, shortened: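 HepG2 cells cultured in DMEM plus 10% FBS, penicillin-streptomycin, 20mM glutamine (37°C, 5% CO2), exposed to a series of concentrations for 6 hours. HMGCR mRNA measured by qRT-PCR: Trizol RNA extraction, 2 μg RNA converted to cDNA, real-time PCR normalized to cyclophilin B.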

FaO [5] = experiment: Inhibition of cholesterol biosynthesis in rat FaO cells at 20 uM after 12 hrs by deuterium enrichment-GC/MS method in presence of 100 nM insulin; type: functional, cell-based; procedure, shortened: as §1
Mus musculus = species: Mus musculus; experiment: Toxicity in mouse; type: organism-based; settings: in vivo

CC1(C)OB(c2ccc(C=Cc3ccc(O)cc3)cc2)OC1(C)C (mixture of isomers)
inhibition (HepG2 [1]): Active
Activity (HepG2 [2]): Non-toxic
inhibition (FaO [3]): Active
inhibition (HepG2 [4]): Dose-dependent effect
inhibition (FaO [5]): Active
Activity (Mus musculus): Non-toxic

CC1(C)OB(c2ccc(C=Cc3cc(Cl)cc(Cl)c3)cc2)OC1(C)C (mixture of isomers)
inhibition (HepG2 [1]): Active
Activity (HepG2 [2]): Non-toxic

COc1ccc(C=Cc2ccc(B3OC(C)(C)C(C)(C)O3)cc2)cc1 (mixture of isomers)
inhibition (HepG2 [1]): inactive
inhibition (HepG2 [4]): inactive
